Tests used:
Mus musculus [1] = species: Mus musculus; assay: Tested for biodistribution of compound at 10 min in mice kidney; assay type: ADME, organism-based; details: in vivo
Outline: (§1)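 Male Swiss albino mice, at least five per group, received 0.1 mL (2-3 μCi) of HPLC-purified 99mTc complex reconstituted in 50% methanol by tail vein. They were killed by cardiectomy under light ether anesthesia at set times (1-60 min pi). Organs were weighed and γ-counted against a 1% injected-dose standard to give % dose/organ. Blood and muscle were taken as 7% and 43% of body weight.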

Rattus norvegicus [2] = species: Rattus norvegicus; assay: Tested for biodistribution of compound at 60 min in rat lungs; assay type: ADME, organism-based, Lung; details: in vivo, 1 h
Rattus norvegicus [3] = species: Rattus norvegicus; assay: Tested for biodistribution of compound at 5 min in rat s. intestine; assay type: ADME, organism-based; details: in vivo
Rattus norvegicus [4] = species: Rattus norvegicus; assay: Tested for biodistribution of compound at 60 min in rat heart; assay type: ADME, organism-based; details: in vivo, 1 h
Mus musculus [5] = species: Mus musculus; assay: Tested for biodistribution of compound at 30 min in mice stomach; assay type: ADME, organism-based; details: in vivo, 0.5 h; outline: as §1
Mus musculus [6] = species: Mus musculus; assay: Tested for biodistribution of compound at 60 min in mice brain; assay type: ADME, organism-based; details: in vivo, 1 h
Outline: (§2)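 Male Swiss albino mice, at least five per group, received HPLC-purified 99mTc complex by tail vein. The complex was reconstituted in 50% methanol (0.1 mL, 2-3 μCi). Mice were killed by cardiectomy under light ether at 1-60 min pi. Organs were weighed and γ-counted against a 1% injected-dose standard to give % dose/organ. Blood and muscle were taken as 7% and 43% of body weight.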

Rattus norvegicus [7] = species: Rattus norvegicus; assay: Tested for biodistribution of compound at 5 min in rat kidney; assay type: ADME, organism-based; details: in vivo
Rattus norvegicus [8] = species: Rattus norvegicus; assay: Tested for biodistribution of compound at 30 min in rat stomach; assay type: ADME, organism-based; details: in vivo, 0.5 h
Mus musculus [9] = species: Mus musculus; assay: Tested for biodistribution of compound at 30 min in mice lungs; assay type: ADME, organism-based, Lung; details: in vivo, 0.5 h; outline: as §1
Mus musculus [10] = species: Mus musculus; assay: Tested for biodistribution of compound at 1 min in mice blood; assay type: ADME, organism-based; details: in vivo; outline: as §1
Mus musculus [11] = species: Mus musculus; assay: Tested for biodistribution of compound at 5 min in mice spleen; assay type: ADME, organism-based; details: in vivo; outline: as §2
Mus musculus [12] = species: Mus musculus; assay: Tested for biodistribution of compound at 1 min in mice liver; assay type: ADME, organism-based; details: in vivo; outline: as §1
Mus musculus [13] = species: Mus musculus; assay: Tested for biodistribution of compound at 10 min in mice urine; assay type: ADME, organism-based; details: in vivo; outline: as §1
Rattus norvegicus [14] = species: Rattus norvegicus; assay: Tested for biodistribution of compound at 60 min in rat blood; assay type: ADME, organism-based; details: in vivo, 1 h
Rattus norvegicus [15] = species: Rattus norvegicus; assay: Tested for biodistribution of compound at 5 min in rat spleen; assay type: ADME, organism-based; details: in vivo
Rattus norvegicus [16] = species: Rattus norvegicus; assay: Tested for biodistribution of compound at 30 min in rat heart; assay type: ADME, organism-based; details: in vivo, 0.5 h
Outline: (§3)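 Wistar rats under ether anesthesia were dosed through the femoral vein with 0.1 mL of 99mTc complex (3-6 μCi) and dissected 5-60 min pi. Tissue radioactivity was γ-counted against a 1% injected-dose standard and expressed as % dose/organ. Blood and muscle were calculated from sample weight assuming 7% and 43% of body weight.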

Mus musculus [17] = species: Mus musculus; assay: Tested for biodistribution of compound at 5 min in mice kidney; assay type: ADME, organism-based; details: in vivo; outline: as §2
Mus musculus [18] = species: Mus musculus; assay: Tested for biodistribution of compound at 5 min in mice brain; assay type: ADME, organism-based; details: in vivo; outline: as §2
Mus musculus [19] = species: Mus musculus; assay: Tested for biodistribution of compound at 10 min in mice liver; assay type: ADME, organism-based; details: in vivo; outline: as §1
Rattus norvegicus [20] = species: Rattus norvegicus; assay: Tested for biodistribution of compound at 60 min in rat kidney; assay type: ADME, organism-based; details: in vivo, 1 h
Mus musculus [21] = species: Mus musculus; assay: Tested for biodistribution of compound at 1 min in mice brain; assay type: ADME, organism-based; details: in vivo; outline: as §1
Rattus norvegicus [22] = species: Rattus norvegicus; assay: Tested for biodistribution of compound at 10 min in rat lungs; assay type: ADME, organism-based, Lung; details: in vivo; outline: as §3
Mus musculus [23] = species: Mus musculus; assay: Tested for biodistribution of compound at 30 min in mice muscle; assay type: ADME, organism-based, Muscle tissue; details: in vivo, 0.5 h; outline: as §1
Mus musculus [24] = species: Mus musculus; assay: Tested for biodistribution of compound at 1 min in mice lungs; assay type: ADME, organism-based, Lung; details: in vivo; outline: as §1
Rattus norvegicus [25] = species: Rattus norvegicus; assay: Tested for biodistribution of compound at 5 min in rat heart; assay type: ADME, organism-based; details: in vivo
Mus musculus [26] = species: Mus musculus; assay: Tested for biodistribution of compound at 30 min in mice urine; assay type: ADME, organism-based; details: in vivo, 0.5 h; outline: as §1
Rattus norvegicus [27] = species: Rattus norvegicus; assay: Tested for biodistribution of compound at 10 min in rat heart; assay type: ADME, organism-based; details: in vivo; outline: as §3
Mus musculus [28] = species: Mus musculus; assay: Tested for biodistribution of compound at 5 min in mice intestine; assay type: ADME, organism-based; details: in vivo; outline: as §2
Mus musculus [29] = species: Mus musculus; assay: Tested for biodistribution of compound at 5 min in mice stomach; assay type: ADME, organism-based; details: in vivo; outline: as §2
Rattus norvegicus [30] = species: Rattus norvegicus; assay: Tested for biodistribution of compound at 30 min in rat kidney; assay type: ADME, organism-based; details: in vivo, 0.5 h; outline: as §3
Rattus norvegicus [31] = species: Rattus norvegicus; assay: Tested for biodistribution of compound at 30 min in rat muscle; assay type: ADME, organism-based, Muscle tissue; details: in vivo, 0.5 h
Mus musculus [32] = species: Mus musculus; assay: Tested for biodistribution of compound at 10 min in mice spleen; assay type: ADME, organism-based; details: in vivo; outline: as §1
Rattus norvegicus [33] = species: Rattus norvegicus; assay: Tested for biodistribution of compound at 30 min in rat liver; assay type: ADME, organism-based; details: in vivo, 0.5 h
Rattus norvegicus [34] = species: Rattus norvegicus; assay: Tested for biodistribution of compound at 5 min in rat blood; assay type: ADME, organism-based; details: in vivo
Mus musculus [35] = species: Mus musculus; assay: Tested for biodistribution of compound at 10 min in mice blood; assay type: ADME, organism-based; details: in vivo; outline: as §1
Rattus norvegicus [36] = species: Rattus norvegicus; assay: Tested for biodistribution of compound at 10 min in rat stomach; assay type: ADME, organism-based; details: in vivo; outline: as §3
Rattus norvegicus [37] = species: Rattus norvegicus; assay: Tested for biodistribution of compound at 60 min in rat brain; assay type: ADME, organism-based; details: in vivo, 1 h
Mus musculus [38] = species: Mus musculus; assay: Tested for biodistribution of compound at 5 min in mice liver; assay type: ADME, organism-based; details: in vivo; outline: as §2
Mus musculus [39] = species: Mus musculus; assay: Tested for biodistribution of compound at 1 min in mice muscle; assay type: ADME, organism-based, Muscle tissue; details: in vivo; outline: as §1
Mus musculus [40] = species: Mus musculus; assay: Tested for biodistribution of compound at 60 min in mice kidney; assay type: ADME, organism-based; details: in vivo, 1 h; outline: as §2
Rattus norvegicus [41] = species: Rattus norvegicus; assay: Tested for biodistribution of compound at 60 min in rat liver; assay type: ADME, organism-based; details: in vivo, 1 h
Mus musculus [42] = species: Mus musculus; assay: Tested for biodistribution of compound at 60 min in mice heart; assay type: ADME, organism-based; details: in vivo, 1 h; outline: as §2
Rattus norvegicus [43] = species: Rattus norvegicus; assay: Tested for biodistribution of compound at 60 min in rat stomach; assay type: ADME, organism-based; details: in vivo, 1 h
Mus musculus [44] = species: Mus musculus; assay: Tested for biodistribution of compound at 10 min in mice intestine; assay type: ADME, organism-based; details: in vivo; outline: as §1
Mus musculus [45] = species: Mus musculus; assay: Tested for biodistribution of compound at 60 min in mice liver; assay type: ADME, organism-based; details: in vivo, 1 h; outline: as §2
Mus musculus [46] = species: Mus musculus; assay: Tested for biodistribution of compound at 30 min in mice intestine; assay type: ADME, organism-based; details: in vivo, 0.5 h; outline: as §1
Mus musculus [47] = species: Mus musculus; assay: Tested for biodistribution of compound at 30 min in mice spleen; assay type: ADME, organism-based; details: in vivo, 0.5 h; outline: as §1
Rattus norvegicus [48] = species: Rattus norvegicus; assay: Tested for biodistribution of compound at 60 min in rat l intestine; assay type: ADME, organism-based; details: in vivo, 1 h

[4-methoxythio)phenolato][N,N-bis(2-mercaptoethyl)-N',N'-diethylethylenediamine] oxotechnetium
Dose/organ (Mus musculus [1]): 3.18% | Dose/organ (Rattus norvegicus [2]): 1.14% | Dose/organ (Rattus norvegicus [3]): 5.96% | Dose/organ (Rattus norvegicus [4]): 0.15% | Dose/organ (Mus musculus [5]): 1.24% | Dose/organ (Mus musculus [6]): 1.54% | Dose/organ (Rattus norvegicus [7]): 3.22% | Dose/organ (Rattus norvegicus [8]): 2.19% | Dose/organ (Mus musculus [9]): 3.09% | Dose/organ (Mus musculus [10]): 5.24% | Dose/organ (Mus musculus [11]): 0.28% | Dose/organ (Mus musculus [12]): 1.96% | Dose/organ (Mus musculus [13]): 1.1% | Dose/organ (Rattus norvegicus [14]): 4.8% | Dose/organ (Rattus norvegicus [15]): 0.58% | Dose/organ (Rattus norvegicus [16]): 0.17% | Dose/organ (Mus musculus [17]): 3.14% | Dose/organ (Mus musculus [18]): 3.01% | Dose/organ (Mus musculus [19]): 14.14% | Dose/organ (Rattus norvegicus [20]): 8.73% | Dose/organ (Mus musculus [21]): 3.56% | Dose/organ (Rattus norvegicus [22]): 7.78% | Dose/organ (Mus musculus [23]): 8.18% | Dose/organ (Mus musculus [24]): 27.19% | Dose/organ (Rattus norvegicus [25]): 0.64% | Dose/organ (Mus musculus [26]): 5.06% | Dose/organ (Rattus norvegicus [27]): 0.51% | Dose/organ (Mus musculus [28]): 8.31% | Dose/organ (Mus musculus [29]): 0.96% | Dose/organ (Rattus norvegicus [30]): 6.33% | Dose/organ (Rattus norvegicus [31]): 16.52% | Dose/organ (Mus musculus [32]): 0.36% | Dose/organ (Rattus norvegicus [33]): 29.63% | Dose/organ (Rattus norvegicus [34]): 18.89% | Dose/organ (Mus musculus [35]): 1.53% | Dose/organ (Rattus norvegicus [36]): 2.37% | Dose/organ (Rattus norvegicus [37]): 0.46% | Dose/organ (Mus musculus [38]): 10.73% | Dose/organ (Mus musculus [39]): 17.26% | Dose/organ (Mus musculus [40]): 1.59% | Dose/organ (Rattus norvegicus [41]): 35.74% | Dose/organ (Mus musculus [42]): 0.12% | Dose/organ (Rattus norvegicus [43]): 2.05% | Dose/organ (Mus musculus [44]): 9.61% | Dose/organ (Mus musculus [45]): 35.12% | Dose/organ (Mus musculus [46]): 18.99% | Dose/organ (Mus musculus [47]): 0.38% | Dose/organ (Rattus norvegicus [48]): 1.05%
